According to ChEMBL document CHEMBL1777686, “Discovery of DA-1229: a potent, long acting dipeptidyl peptidase-4 inhibitor for the treatment of type 2 diabetes” (Bioorg Med Chem Lett, 2011):
Blank lines part the entries; values can stand above or below the compound they belong to.

Key:
Cytochrome P450 3A4 = Cytochrome P450 3A4 (Homo sapiens, UniProt P08684); assay: Inhibition of CYP3A4; assay type: ADME
Cytochrome P450 1A2 = biological target: T1, Cytochrome P450 1A2 (Homo sapiens, UniProt P05177); assay: Inhibition of CYP1A2; assay type: ADME
T1 sequence (P05177 whole entry): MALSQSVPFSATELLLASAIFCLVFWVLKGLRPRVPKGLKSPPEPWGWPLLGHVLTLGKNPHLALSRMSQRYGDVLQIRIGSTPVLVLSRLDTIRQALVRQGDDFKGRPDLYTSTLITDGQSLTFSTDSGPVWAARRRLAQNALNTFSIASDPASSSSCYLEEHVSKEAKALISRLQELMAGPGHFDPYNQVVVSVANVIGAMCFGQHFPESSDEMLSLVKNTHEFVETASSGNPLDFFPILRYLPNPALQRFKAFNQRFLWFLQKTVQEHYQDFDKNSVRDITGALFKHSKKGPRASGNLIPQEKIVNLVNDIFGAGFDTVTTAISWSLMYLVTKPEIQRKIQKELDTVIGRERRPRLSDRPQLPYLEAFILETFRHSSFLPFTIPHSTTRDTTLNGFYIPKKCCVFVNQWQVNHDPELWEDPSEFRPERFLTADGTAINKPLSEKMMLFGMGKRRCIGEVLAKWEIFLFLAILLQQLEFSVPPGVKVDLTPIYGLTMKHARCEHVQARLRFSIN

Cytochrome P450 2C19 = Cytochrome P450 2C19 (Homo sapiens, UniProt P33261); assay: Inhibition of CYP2C19; assay type: ADME
Cytochrome P450 2D6 = Cytochrome P450 2D6 (Homo sapiens, UniProt P10635); assay: Inhibition of CYP2D6; assay type: ADME
Cytochrome P450 2C9 = Cytochrome P450 2C9 (Homo sapiens, UniProt P11712); assay: Inhibition of CYP2C9; assay type: ADME
Rattus norvegicus [1] = assay: Inhibition of DPP-4 in Sprague-Dawley rat plasma at 3 mg/kg, po administered as single dose measured at 24 hrs post dose; assay type: functional
In short: (§1)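 SD rats received a single oral dose of 1, 3 or 10 mg/kg. Plasma was sampled from 30 min up to 24 h after dosing, and plasma DPP-4 activity was measured as percent inhibition.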

[2] = biological target: Voltage-gated inwardly rectifying potassium channel KCNH2 (Homo sapiens, UniProt Q12809); assay: Inhibition of human ERG by patch clamp method
Rattus norvegicus [3] = species: Rattus norvegicus; settings: Sprague-Dawley, Plasma, 1 mg/kg
[4] = Oral bioavailability in rat; assay type: ADME, organism-based; settings: in vivo
Mus musculus [5] = assay: Antidiabetic activity in po dosed C57BL/6J mouse assessed as reduction in glucose AUC administered 30 mins before glucose challenge measured up to 120 mins by oral glucose tolerance test; assay type: functional, organism-based
In short: (§2)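 Oral dosing in C57BL/6J mice at 0.1, 0.3 or 1.0 mg/kg in 0.5% methylcellulose vehicle, followed by a 2 g/kg glucose challenge 30 min post-dose. […] Percent inhibition was calculated from AUC normalized to non-glucose controls. Means ± SEM.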

Rattus norvegicus [6] = assay: Inhibition of DPP-4 in Sprague-Dawley rat plasma at 10 mg/kg, po administered as single dose measured at 24 hrs post dose; assay type: functional; in short: as §1
Rattus norvegicus [7] = assay: Inhibition of DPP-4 in Sprague-Dawley rat plasma at 1 mg/kg, po administered as single dose measured at 24 hrs post dose; assay type: functional; in short: as §1
[8] = Half life in human liver microsomes; assay type: ADME, Microsome
[9] = Half life in rat; assay type: ADME, organism-based; settings: in vivo
[10] = Clearance in rat; assay type: ADME, organism-based; settings: in vivo
[11] = Volume of distribution at steady state in rat; assay type: ADME, organism-based; settings: in vivo, read-out: Vdss
Mus musculus [12] = assay: Antidiabetic activity in C57BL/6J mouse assessed as inhibition of blood glucose elevation at 1 mg/kg, po administered 30 mins before glucose challenge by oral glucose tolerance test; assay type: functional; in short: as §2

Cytochrome P450 3A4, sequence (P08684 whole entry): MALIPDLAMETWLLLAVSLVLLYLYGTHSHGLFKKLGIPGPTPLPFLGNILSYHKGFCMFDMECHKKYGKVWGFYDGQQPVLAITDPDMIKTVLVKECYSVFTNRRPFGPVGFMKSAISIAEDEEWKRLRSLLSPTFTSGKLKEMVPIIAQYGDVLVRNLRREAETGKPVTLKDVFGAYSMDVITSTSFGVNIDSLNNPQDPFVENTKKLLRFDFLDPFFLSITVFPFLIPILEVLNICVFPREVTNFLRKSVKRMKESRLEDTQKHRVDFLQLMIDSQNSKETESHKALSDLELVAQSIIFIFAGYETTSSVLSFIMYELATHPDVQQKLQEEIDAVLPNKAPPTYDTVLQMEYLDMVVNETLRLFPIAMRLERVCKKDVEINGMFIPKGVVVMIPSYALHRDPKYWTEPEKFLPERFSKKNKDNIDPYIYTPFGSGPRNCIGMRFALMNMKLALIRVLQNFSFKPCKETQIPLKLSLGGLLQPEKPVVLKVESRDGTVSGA
Cytochrome P450 2C9, sequence (P11712 whole entry): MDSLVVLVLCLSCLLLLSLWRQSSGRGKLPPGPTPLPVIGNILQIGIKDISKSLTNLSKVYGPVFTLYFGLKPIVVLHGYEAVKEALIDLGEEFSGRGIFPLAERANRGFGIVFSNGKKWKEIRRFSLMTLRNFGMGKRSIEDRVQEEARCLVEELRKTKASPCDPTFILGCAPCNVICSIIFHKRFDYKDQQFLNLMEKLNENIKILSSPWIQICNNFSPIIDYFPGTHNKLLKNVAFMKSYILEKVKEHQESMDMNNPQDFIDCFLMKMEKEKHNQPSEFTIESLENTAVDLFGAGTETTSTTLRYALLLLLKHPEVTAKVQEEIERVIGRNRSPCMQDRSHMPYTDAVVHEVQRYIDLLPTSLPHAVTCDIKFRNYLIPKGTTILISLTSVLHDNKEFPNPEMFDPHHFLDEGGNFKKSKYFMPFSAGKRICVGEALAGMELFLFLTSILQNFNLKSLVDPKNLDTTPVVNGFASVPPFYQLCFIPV
Cytochrome P450 2D6, sequence (P10635 whole entry): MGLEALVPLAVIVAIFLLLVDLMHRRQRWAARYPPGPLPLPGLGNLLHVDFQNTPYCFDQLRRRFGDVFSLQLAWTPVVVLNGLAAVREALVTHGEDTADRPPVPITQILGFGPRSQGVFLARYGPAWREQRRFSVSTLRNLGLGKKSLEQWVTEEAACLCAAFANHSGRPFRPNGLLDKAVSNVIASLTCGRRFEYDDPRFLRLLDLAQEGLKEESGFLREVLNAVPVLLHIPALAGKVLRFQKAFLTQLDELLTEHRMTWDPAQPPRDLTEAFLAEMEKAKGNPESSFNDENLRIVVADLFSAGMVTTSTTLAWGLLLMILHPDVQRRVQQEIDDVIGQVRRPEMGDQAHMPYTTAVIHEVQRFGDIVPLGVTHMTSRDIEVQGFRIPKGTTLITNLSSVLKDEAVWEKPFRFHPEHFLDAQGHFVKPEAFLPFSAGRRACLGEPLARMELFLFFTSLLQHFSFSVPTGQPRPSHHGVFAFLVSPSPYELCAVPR
Cytochrome P450 2C19, sequence (P33261 whole entry): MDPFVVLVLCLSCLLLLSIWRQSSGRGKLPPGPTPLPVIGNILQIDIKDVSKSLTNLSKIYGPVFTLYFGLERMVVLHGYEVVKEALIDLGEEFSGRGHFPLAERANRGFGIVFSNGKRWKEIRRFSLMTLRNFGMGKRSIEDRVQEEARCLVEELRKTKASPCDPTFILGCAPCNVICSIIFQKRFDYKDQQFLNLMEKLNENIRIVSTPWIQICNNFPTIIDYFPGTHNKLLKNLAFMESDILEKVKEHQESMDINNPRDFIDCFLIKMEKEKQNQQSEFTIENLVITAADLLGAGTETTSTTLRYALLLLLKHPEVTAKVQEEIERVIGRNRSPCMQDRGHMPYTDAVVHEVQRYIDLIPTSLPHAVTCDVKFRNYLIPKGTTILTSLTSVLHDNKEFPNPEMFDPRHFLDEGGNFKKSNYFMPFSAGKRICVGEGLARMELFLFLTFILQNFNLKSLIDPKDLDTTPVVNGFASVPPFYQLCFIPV
Voltage-gated inwardly rectifying potassium channel KCNH2, sequence (Q12809 whole entry): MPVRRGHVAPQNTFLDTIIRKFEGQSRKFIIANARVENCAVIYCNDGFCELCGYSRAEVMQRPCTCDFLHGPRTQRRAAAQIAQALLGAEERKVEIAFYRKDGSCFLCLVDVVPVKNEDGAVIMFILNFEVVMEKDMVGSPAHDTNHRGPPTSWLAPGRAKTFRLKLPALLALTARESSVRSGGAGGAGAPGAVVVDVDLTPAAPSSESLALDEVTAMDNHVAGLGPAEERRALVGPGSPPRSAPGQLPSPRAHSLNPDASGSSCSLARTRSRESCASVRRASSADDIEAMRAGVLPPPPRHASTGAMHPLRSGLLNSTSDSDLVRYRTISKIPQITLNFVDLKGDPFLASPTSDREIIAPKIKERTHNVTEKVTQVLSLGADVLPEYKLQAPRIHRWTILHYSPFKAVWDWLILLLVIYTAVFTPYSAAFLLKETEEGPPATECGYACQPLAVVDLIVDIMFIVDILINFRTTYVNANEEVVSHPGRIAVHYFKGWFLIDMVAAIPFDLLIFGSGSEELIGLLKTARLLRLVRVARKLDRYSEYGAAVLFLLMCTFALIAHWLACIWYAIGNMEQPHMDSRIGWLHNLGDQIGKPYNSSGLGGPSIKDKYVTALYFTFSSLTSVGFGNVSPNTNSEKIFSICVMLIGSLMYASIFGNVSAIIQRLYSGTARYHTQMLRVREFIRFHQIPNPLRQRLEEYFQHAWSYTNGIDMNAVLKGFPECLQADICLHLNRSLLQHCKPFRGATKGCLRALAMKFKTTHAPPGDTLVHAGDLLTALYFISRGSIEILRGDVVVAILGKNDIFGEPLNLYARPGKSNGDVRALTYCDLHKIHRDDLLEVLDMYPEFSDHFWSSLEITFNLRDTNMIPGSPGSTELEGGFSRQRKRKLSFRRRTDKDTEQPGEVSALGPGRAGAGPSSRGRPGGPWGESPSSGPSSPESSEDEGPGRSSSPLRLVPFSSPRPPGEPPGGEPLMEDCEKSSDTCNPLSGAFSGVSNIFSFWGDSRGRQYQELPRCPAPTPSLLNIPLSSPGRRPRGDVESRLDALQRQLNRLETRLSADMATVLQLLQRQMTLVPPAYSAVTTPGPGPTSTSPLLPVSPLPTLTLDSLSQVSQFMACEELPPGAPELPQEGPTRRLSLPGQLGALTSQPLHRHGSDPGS

IC50 (Cytochrome P450 3A4): 1.07 µM
SMILES: COc1ccc(CN2CCN(C(=O)C[C@H](N)Cc3cc(F)c(F)cc3F)CC2=O)cc1

inhibition (INH) (Cytochrome P450 1A2): Not Active
inhibition (INH) (Cytochrome P450 2C19): Not Active
inhibition (INH) (Cytochrome P450 3A4): Not Active
inhibition (INH) (Cytochrome P450 2D6): Not Active
inhibition (INH) (Cytochrome P450 2C9): Not Active
SMILES: N[C@@H](CC(=O)N1CCNC(=O)[C@H]1CO)Cc1cc(F)c(F)cc1F

bioavailability [4]: 74.8%
INH (Cytochrome P450 1A2): > 50 µM
INH (Cytochrome P450 2C19): > 50 µM
INH (Cytochrome P450 3A4): > 50 µM
INH (Cytochrome P450 2D6): > 50 µM
INH (Cytochrome P450 2C9): > 50 µM
half-life [8]: > 1.5 h
half-life [9]: 6.1 h
clearance [10]: 60.5 mL/min/kg
Vd [11]: 12 L/kg
SMILES: CC(C)(C)OC[C@@H]1C(=O)NCCN1C(=O)C[C@H](N)Cc1cc(F)c(F)cc1F [EVOGLIPTIN]
inhibition in vivo at 3 mg/kg (Rattus norvegicus [1]): 82.9%
IC50 [2]: 79.6 µM
inhibition (Rattus norvegicus [3]): Dose-dependent effect
Activity (Mus musculus [5]): Dose-dependent effect
inhibition in vivo at 10 mg/kg (Rattus norvegicus [6]): 87.2%
inhibition in vivo at 1 mg/kg (Rattus norvegicus [7]): 72.5%
inhibition in vivo at 1 mg/kg (Mus musculus [12]): 63%
